What was measured:
IGROV-1 = assay: Cell cycle arrest in human IGROV1 cells assessed as accumulation at G2 phase at 0.5 uM after 24 hrs using propidium iodide staining by FACS analysis (reference value: 19 %); assay type: functional
Outline: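 Cells were plated 24 h before treatment and exposed for 24 h at final 0.5, 5, 15 and 50 μM in 0.5% DMSO, against vehicle-treated controls. Cells were then trypsinised and fixed in cold ethanol for 3 h at 4 °C. They were stained in a mix of RNase (200 μg/mL) and PI (1 mg/mL) for 45 min at room temperature in the dark. Flow cytometry used 488 nm excitation and 10 000 gated cells. Phase percentages were assigned from DNA content.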

[1] = (§1) Growth inhibition of human HUVEC cells after 48 hrs by SRB assay; assay type: cell-based; details: HUVEC cells
Outline: (§2)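 Cells grown in RPMI 1640 with 5% heat-inactivated FCS, 2 mM L-glutamine and antibiotics, 37 °C, 5% CO2. Seeded at 3500–30000 cells/well and left 24 h before dosing. DMSO solutions added at 10-fold dilutions from 100 to 0.01 μM for 48 h. Cells TCA-fixed and SRB-stained, absorbance read at 540 nm; GI50 derived against the time-zero plate.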

HUVEC = assay: as §1; assay type: cell-based; details: huvec, 48 h; outline: as §2
OVCAR-5 = assay: Growth inhibition of human OVCAR5 cells after 48 hrs by SRB assay; assay type: functional; details: OVCAR-5, 48 h; outline: as §2
U-251 = assay: Growth inhibition of human U251 cells after 48 hrs by SRB assay; assay type: functional; details: U-251, 48 h; outline: as §2
BXPC-3 = assay: Induction of apoptosis in human BxPC3 cells assessed as total apoptotic death at 50 uM using annexin V/7-AAD by FACS analysis (reference value: 18 %); assay type: functional
Outline: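 Cells plated 24 h before treatment, then exposed 24 h to 0.5, 5, 15 or 50 μM compound (final DMSO 0.5%); vehicle controls included. Cells scraped and stained with annexin V-FITC and 7-AAD for 15 min on ice in the dark. Flow cytometry with 488 nm excitation, 10,000 gated cells. Early apoptosis was annexin V+/7-AAD−, late was annexin V+/7-AAD+.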

PC-3 = assay: Cell cycle arrest in human PC3 cells assessed as accumulation at G2 phase at 15 uM after 24 hrs using propidium iodide staining by FACS analysis (reference value: 12 %); assay type: functional
[2] = read-out: LC50 (the source's name)

Question: What does the source list for CN1CCN(CCCc2ccc(C(c3ccccc3)C34CC5CC(CC(C5)C3)C4)cc2)CC1 (configuration not stated)?
Answer: Activity (IGROV-1): 23%; GI50 at 48 h [1]: 2.98 µM; LC50 (HUVEC): 8.62 µM; TGI (HUVEC): 5.8 µM; GI50 (OVCAR-5): 3.6 µM; TGI (OVCAR-5): 6.9 µM; CC50 (OVCAR-5; [2]): 0.0102 µM; GI50 (U-251): 3.62 µM; TGI (U-251): 5.93 µM; CC50 (U-251; [2]): 0.00824 µM; Activity (BXPC-3): 46%; Activity (PC-3): 11%
